Values belong to the compound of their own block, whether it stands above or below them.
Tests used:
[1] = biological target: 11-beta-hydroxysteroid dehydrogenase 1 (Homo sapiens, UniProt P28845); experiment: Inhibition of human 11beta-HSD1 expressed in CHO cells after 3 hrs by HTRF cortisol assay; type: cell-based
[2] = biological target: T1, 11-beta-hydroxysteroid dehydrogenase type 2 (Homo sapiens) (UniProt P80365); experiment: Inhibition of human 11beta-HSD2 expressed in HEK293 cells at 10 uM after 24 hrs by HTRF cortisol assay; type: cell-based
T1 sequence (whole entry): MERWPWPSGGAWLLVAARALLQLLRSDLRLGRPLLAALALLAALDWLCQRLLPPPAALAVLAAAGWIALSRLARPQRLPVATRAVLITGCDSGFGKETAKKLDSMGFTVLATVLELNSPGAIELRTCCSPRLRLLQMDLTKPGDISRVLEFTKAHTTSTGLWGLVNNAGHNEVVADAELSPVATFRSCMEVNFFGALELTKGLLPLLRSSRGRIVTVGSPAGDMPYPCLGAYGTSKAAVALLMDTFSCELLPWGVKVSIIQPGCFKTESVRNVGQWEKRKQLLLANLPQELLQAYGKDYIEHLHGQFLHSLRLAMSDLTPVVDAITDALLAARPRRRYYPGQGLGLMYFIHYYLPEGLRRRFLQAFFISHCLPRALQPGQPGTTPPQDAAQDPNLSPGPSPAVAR

[3] = Metabolic stability in human liver microsomes after 30 mins; type: ADME, Microsome; details: read-out: Stability
[4] = biological target: 11-beta-hydroxysteroid dehydrogenase 1 (Mus musculus, UniProt P50172); experiment: Inhibition of mouse 11beta-HSD1 expressed in CHO cells after 3 hrs by HTRF cortisol assay; type: cell-based
Mus musculus [5] = experiment: In vivo inhibition of 11beta-HSD1 in C57/BL6 mouse lnguinal fat pad assessed as cortisol product at 40 mg/kg, po after 2 hrs by ELISA; type: functional; details: C57Bl/6, Fat pad
[6] = Clearance in po dosed rat; type: ADME, organism-based; details: in vivo
[7] = Cmax in po dosed rat; type: ADME, organism-based; parameters: route oral; details: in vivo
[8] = Oral bioavailability in po dosed rat; type: ADME, organism-based; details: in vivo
CYP1A2 = biological target: T2, CYP1A2 (Homo sapiens, UniProt P05177); experiment: Inhibition of CYP1A2 at 10 uM; type: ADME
T2 sequence (P05177 whole entry): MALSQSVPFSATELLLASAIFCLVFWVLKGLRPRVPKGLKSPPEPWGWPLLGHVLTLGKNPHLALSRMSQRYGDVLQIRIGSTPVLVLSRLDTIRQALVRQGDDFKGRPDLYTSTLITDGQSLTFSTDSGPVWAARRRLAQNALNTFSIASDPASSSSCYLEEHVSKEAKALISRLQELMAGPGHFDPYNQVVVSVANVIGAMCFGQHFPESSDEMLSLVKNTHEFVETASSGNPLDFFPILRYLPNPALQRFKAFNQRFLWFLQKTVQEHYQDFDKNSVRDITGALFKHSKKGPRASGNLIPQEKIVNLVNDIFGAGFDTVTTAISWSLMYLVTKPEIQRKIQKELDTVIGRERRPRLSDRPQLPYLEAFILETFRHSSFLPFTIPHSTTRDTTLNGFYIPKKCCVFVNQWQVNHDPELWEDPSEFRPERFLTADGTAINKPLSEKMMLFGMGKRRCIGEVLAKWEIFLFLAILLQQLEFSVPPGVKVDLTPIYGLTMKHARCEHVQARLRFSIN

CYP2C19 = CYP2C19 (Homo sapiens, UniProt P33261); experiment: Inhibition of CYP2C19 at 10 uM; type: ADME
Mus musculus [9] = experiment: In vivo inhibition of 11beta-HSD1 in C57Bl/6 mouse liver assessed as cortisol product at 40 mg/kg, po after 2 hrs by ELISA; type: functional; details: C57Bl/6, 2 h
CYP2D6 = CYP2D6 (Homo sapiens, UniProt P10635); experiment: Inhibition of CYP2D6 at 10 uM; type: ADME
CYP3A4 = CYP3A4 (Homo sapiens, UniProt P08684); experiment: Inhibition of CYP3A4 at 10 uM; type: ADME
Mus musculus [10] = experiment: Antidiabetic activity in KKAy mouse assessed as reduction of non-fasting plasma glucose level at 100 mg/kg, po qd for 18 days relative to control; type: functional; parameters: scale not given: the % may be the effect or the level left
Summary of the method: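 KKAy mice dosed orally at 100 mg/kg for 18 days alongside vehicle-treated controls; non-fasting blood glucose measured after 18 days; n = 7 mice/group, means ± SEM.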

[11] = AUC (0 to 8 hrs) in po dosed rat; type: ADME, organism-based; parameters: time < 8 hr, route oral; details: plasma
Summary of the method: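 Rats dosed orally; plasma exposure expressed as AUC over 0–8 h.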

Cynomolgus monkey [12] = experiment: In vivo inhibition of 11beta-HSD1 in cynomolgus monkey liver assessed as cortisol product at 20 mg/kg, po after 2 hrs by ELISA; type: functional; details: Macaca fascicularis
Cynomolgus monkey [13] = experiment: In vivo inhibition of 11beta-HSD1 in cynomolgus monkey lnguinal fat pad assessed as cortisol product at 20 mg/kg, po after 2 hrs by ELISA; type: functional; details: Macaca fascicularis
[14] = biological target: Voltage-gated inwardly rectifying potassium channel KCNH2 (Homo sapiens, UniProt Q12809); experiment: Binding affinity to human ERG
Mus musculus [15] = experiment: Antidiabetic activity in KKAy mouse assessed as reduction of AUC of plasma glucose level at 100 mg/kg, po qd for 18 days by oral glucose tolerance test relative to control; type: functional; parameters: scale not given: the % may be the effect or the level left

Sequence of 11-beta-hydroxysteroid dehydrogenase 1 (Mus musculus, UniProt P50172) (P50172 whole entry): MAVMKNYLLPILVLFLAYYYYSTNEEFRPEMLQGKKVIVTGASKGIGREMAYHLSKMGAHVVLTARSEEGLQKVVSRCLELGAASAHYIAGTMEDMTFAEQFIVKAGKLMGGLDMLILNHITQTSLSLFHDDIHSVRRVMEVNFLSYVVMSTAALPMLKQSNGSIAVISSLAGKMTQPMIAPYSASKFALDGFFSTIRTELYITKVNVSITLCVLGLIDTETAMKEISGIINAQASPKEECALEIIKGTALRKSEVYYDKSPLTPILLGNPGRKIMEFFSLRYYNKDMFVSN
Sequence of 11-beta-hydroxysteroid dehydrogenase 1 (Homo sapiens, UniProt P28845) (P28845 whole entry): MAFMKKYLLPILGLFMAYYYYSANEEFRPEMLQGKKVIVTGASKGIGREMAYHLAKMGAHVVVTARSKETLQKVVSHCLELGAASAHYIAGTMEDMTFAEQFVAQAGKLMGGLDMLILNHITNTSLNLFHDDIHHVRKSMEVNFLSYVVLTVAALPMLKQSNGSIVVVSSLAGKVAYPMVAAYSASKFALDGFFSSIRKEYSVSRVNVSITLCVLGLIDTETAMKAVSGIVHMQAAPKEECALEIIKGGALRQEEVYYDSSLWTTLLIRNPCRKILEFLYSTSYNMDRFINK
Sequence of CYP2D6 (P10635 whole entry): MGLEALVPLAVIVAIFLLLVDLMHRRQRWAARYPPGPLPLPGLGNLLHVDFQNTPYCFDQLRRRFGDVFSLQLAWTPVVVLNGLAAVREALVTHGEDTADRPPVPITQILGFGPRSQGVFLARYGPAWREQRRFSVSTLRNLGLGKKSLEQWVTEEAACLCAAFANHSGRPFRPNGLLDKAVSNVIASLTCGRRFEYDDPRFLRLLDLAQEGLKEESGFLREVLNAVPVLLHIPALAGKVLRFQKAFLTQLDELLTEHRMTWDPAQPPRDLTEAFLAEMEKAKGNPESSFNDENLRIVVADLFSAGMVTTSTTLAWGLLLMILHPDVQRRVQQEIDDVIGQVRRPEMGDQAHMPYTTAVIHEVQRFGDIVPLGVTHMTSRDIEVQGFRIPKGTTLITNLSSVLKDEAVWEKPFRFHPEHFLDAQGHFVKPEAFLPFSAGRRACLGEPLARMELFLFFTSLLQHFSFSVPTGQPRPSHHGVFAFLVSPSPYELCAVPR
Sequence of CYP2C19 (P33261 whole entry): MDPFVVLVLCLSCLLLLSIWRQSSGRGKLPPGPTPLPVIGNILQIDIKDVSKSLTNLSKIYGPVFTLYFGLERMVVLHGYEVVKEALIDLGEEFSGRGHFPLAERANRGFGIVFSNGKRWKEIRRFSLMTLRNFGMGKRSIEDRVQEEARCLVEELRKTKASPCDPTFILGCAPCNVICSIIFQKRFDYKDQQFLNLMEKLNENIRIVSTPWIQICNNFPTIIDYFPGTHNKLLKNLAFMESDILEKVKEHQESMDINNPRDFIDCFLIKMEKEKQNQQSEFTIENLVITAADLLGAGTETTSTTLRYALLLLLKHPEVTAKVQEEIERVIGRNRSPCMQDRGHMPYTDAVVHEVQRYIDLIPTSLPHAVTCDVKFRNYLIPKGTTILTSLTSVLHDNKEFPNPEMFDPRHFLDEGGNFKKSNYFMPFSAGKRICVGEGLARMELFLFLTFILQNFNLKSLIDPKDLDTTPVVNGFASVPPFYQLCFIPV
Sequence of CYP3A4 (P08684 whole entry): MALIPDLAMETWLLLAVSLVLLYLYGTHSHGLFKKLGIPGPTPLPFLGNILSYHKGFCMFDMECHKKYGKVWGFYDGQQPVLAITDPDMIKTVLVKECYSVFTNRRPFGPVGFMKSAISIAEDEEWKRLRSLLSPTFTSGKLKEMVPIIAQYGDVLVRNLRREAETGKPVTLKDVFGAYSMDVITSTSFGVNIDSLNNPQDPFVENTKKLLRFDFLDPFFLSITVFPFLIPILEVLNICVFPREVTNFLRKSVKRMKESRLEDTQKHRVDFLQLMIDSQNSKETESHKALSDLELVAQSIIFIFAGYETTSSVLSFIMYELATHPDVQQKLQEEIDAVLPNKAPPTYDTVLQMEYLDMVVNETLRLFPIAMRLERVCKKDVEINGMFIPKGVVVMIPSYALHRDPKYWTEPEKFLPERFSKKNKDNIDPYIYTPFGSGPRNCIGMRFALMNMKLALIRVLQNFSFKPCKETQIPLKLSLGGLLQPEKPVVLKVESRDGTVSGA
Sequence of Voltage-gated inwardly rectifying potassium channel KCNH2 (Q12809 whole entry): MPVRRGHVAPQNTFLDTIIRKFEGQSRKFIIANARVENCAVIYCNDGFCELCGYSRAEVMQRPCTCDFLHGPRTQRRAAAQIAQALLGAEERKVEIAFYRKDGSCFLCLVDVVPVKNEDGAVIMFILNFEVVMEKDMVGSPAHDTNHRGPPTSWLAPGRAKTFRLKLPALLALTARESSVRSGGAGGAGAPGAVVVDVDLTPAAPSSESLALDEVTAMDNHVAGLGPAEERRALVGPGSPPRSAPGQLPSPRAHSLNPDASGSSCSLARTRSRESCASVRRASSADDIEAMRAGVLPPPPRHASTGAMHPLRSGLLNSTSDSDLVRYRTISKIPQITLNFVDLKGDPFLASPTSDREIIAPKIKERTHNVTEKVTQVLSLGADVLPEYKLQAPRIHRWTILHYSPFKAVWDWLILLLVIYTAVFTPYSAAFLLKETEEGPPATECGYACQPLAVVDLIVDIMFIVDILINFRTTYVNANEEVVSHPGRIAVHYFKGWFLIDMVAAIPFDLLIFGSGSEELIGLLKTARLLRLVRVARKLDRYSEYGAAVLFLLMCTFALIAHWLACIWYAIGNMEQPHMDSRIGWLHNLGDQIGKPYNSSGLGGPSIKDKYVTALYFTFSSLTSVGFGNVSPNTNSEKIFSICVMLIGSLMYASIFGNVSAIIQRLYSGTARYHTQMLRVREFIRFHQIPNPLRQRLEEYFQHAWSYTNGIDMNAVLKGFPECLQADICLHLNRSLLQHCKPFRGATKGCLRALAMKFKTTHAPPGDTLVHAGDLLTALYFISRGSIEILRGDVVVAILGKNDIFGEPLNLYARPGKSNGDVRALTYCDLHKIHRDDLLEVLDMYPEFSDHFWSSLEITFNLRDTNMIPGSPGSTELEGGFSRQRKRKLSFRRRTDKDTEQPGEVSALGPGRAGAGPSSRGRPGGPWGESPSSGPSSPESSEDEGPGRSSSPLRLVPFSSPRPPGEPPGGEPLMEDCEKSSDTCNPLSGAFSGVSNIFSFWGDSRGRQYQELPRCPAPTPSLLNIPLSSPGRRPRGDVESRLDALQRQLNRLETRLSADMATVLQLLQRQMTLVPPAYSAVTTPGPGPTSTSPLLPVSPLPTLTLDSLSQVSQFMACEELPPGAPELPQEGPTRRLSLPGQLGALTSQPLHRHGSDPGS

Structure (SMILES): NC(=O)C12CC3CC(C1)C(NC(=O)C1SCCN1S(=O)(=O)c1ccc(Cl)c(Cl)c1)C(C3)C2 (stereo unspecified)
IC50 [1]: 5 nM
inhibition [2]: 47%
remaining at 0.5 h [3]: 43%

Structure (SMILES): Cc1ccc(S(=O)(=O)N2CCSC2C(=O)NC2C3CC4CC2CC(C(N)=O)(C4)C3)cc1 (stereo unspecified)
IC50 [1]: 8 nM
inhibition in vivo at 40 mg/kg (Mus musculus [5]): 51%
CL/F [6]: 43.3 mL/min/kg
inhibition [2]: 0%
IC50 [4]: 57 nM
remaining at 0.5 h [3]: 53%
Cmax [7]: 0.65 µg/mL
bioavailability [8]: 16%
inhibition at 10 µM (CYP1A2): 0%
inhibition at 10 µM (CYP2C19): 21%
inhibition in vivo at 40 mg/kg (Mus musculus [9]): 51%
inhibition at 10 µM (CYP2D6): 0%
inhibition at 10 µM (CYP3A4): 24%

Structure (SMILES): COc1ccc(S(=O)(=O)N2CCSC2C(=O)NC2C3CC4CC2CC(C(N)=O)(C4)C3)cc1 (stereo unspecified)
IC50 [4]: 171 nM

Structure (SMILES): NC(=O)C12CC3CC(C1)C(NC(=O)C1SCCN1S(=O)(=O)c1cccc(F)c1)C(C3)C2 (stereo unspecified)
IC50 [4]: 76 nM

Structure (SMILES): NC(=O)C12CC3CC(C1)C(NC(=O)C1SCCN1S(=O)(=O)c1ccccc1F)C(C3)C2 (stereo in doubt; 8g (E)) [listing 1 of 2 here]
IC50 [1]: 3 nM
inhibition in vivo at 40 mg/kg (Mus musculus [5]): 67%
CL/F [6]: 48.3 mL/min/kg
Activity (Mus musculus [10]): 28.2%
IC50 [4]: 3 nM
remaining at 0.5 h [3]: 77%
AUC(0-t) at 8 h [11]: 1110 ng·h/mL
inhibition in vivo at 20 mg/kg (Cynomolgus monkey [12]): 57%
bioavailability [8]: 32%
inhibition at 10 µM (CYP1A2): 0%
inhibition in vivo at 20 mg/kg (Cynomolgus monkey [13]): 62%
inhibition at 10 µM (CYP2C19): 25%
inhibition in vivo at 40 mg/kg (Mus musculus [9]): 65%
inhibition at 10 µM (CYP2D6): 0%
inhibition at 10 µM (CYP3A4): 21%
Activity [14]: > 100 µM
Activity (Mus musculus [15]): 18.1%

Structure (SMILES): NC(=O)C12CC3CC(C1)C(NC(=O)[C@@H]1SCCN1S(=O)(=O)c1ccccc1F)C(C3)C2 (stereo in doubt; 8g (S) (E))
IC50 [1]: 12 nM

Structure (SMILES): NC(=O)C12CC3CC(C1)C(NC(=O)C1SCCN1S(=O)(=O)c1ccccc1F)C(C3)C2 (stereo in doubt; 8g (Z))
IC50 [1]: 7950 nM

Structure (SMILES): NC(=O)C12CC3CC(C1)C(NC(=O)C1SCCN1S(=O)(=O)c1ccccc1F)C(C3)C2 (stereo in doubt; 8g)
IC50 [1]: 4 nM
IC50 [4]: 4 nM

Next, values leading:

IC50 [4]: 842 nM
Structure (SMILES): NC(=O)C12CC3CC(C1)C(NC(=O)C1SCCN1S(=O)(=O)c1ccccc1)C(C3)C2 (stereo unspecified)

IC50 [4]: 27 nM
Structure (SMILES): NC(=O)C12CC3CC(C1)C(NC(=O)C1SCCN1S(=O)(=O)c1ccc(F)cc1)C(C3)C2 (stereo unspecified)

IC50 [1]: 4 nM
Structure (SMILES): NC(=O)C12CC3CC(C1)C(NC(=O)C1SCCN1S(=O)(=O)c1ccccc1F)C(C3)C2 (mixture of isomers)

inhibition [2]: 0%
Structure (SMILES): NC(=O)C12CC3CC(C1)C(NC(=O)C1SCCN1S(=O)(=O)c1ccccc1F)C(C3)C2 (stereo in doubt; 8g (E)) [listing 2 of 2 here]

IC50 [1]: 2 nM
Structure (SMILES): NC(=O)C12CC3CC(C1)C(NC(=O)[C@H]1SCCN1S(=O)(=O)c1ccccc1F)C(C3)C2 (stereo in doubt; 8g (R) (E))

IC50 [1]: 1340 nM
Structure (SMILES): NC(=O)C12CC3CC(C1)C(NC(=O)[C@H]1SCCN1S(=O)(=O)c1ccccc1F)C(C3)C2 (stereo in doubt; 8g (R) (Z))

IC50 [1]: 38700 nM
Structure (SMILES): NC(=O)C12CC3CC(C1)C(NC(=O)[C@@H]1SCCN1S(=O)(=O)c1ccccc1F)C(C3)C2 (stereo in doubt; 8g (S) (Z))

Source: ChEMBL document CHEMBL1641412, “Synthesis and 11β hydroxysteroid dehydrogenase 1 inhibition of thiazolidine derivatives with an adamantyl group” (Bioorg Med Chem Lett, 2011)
